Data set [1] concerns the target T1, UGT (Homo sapiens, UniProt O60656+O75310+O75795+P06133+P0DTE4+P0DTE5+P16662+P19224+P22309+P22310+P35503+P35504+P36537+P54855+Q6UWM9+Q9BY64+Q9HAW7+Q9HAW8+Q9HAW9). As to the kind of experiment: Metabolic stability of the compound in human liver microsomes S9 fraction assessed as UGT-mediated metabolism by measuring parent compound remaining at 5 uM measured after 15 mins in presence of UDPGA by UPLC-MS analysis. The conditions noted are these: read-out: Stabilty. Type of data set: ADME, subcellular. In a few lines:
(§1)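 Compound at 5 μM with 0.5 mg/mL male mouse or pooled human liver microsomes; reaction started with 2 mM UDPGA. Sampled at 0, 15, 30 and 60 min and quenched in cold acetonitrile with internal standard. Parent remaining measured by UPLC-MS/MS (MRM) as % of the 0 min value.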

Data set [2] has as its target T1, UGT. Briefly: Metabolic stability of the compound in human liver microsomes S9 fraction assessed as UGT-mediated metabolism by measuring parent compound remaining at 5 uM measured after 30 mins in presence of UDPGA by UPLC-MS analysis. Type of data set: ADME, subcellular. The conditions noted are these: read-out: Stabilty. In short, it runs like this: as §1
A general note: Liver microsomes are a subcellular fraction often used to study metabolism.

Data set [3] relates to Trypanosoma cruzi. Briefly: Antitrypanosomal activity against nifurtimox-sensitive Trypanosoma cruzi Tulahuen CL2 infected in Swiss mouse peritoneal macrophages assessed as inhibition of parasite growth measured after 7 days in presence of ABC transporter inhibitor, cyclosporine A by spectrophotometric analysis. The settings on record: Tulahuen CL2, Peritoneal macrophage, 168 h. The data set is classed as functional, organism-based. In short, it runs like this:
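Macrophage-hosted 7-day assay read with CPRG at 540 nm, with compound given together with an ABC transporter inhibitor: cyclosporine A 2 μM, probenecid 700 μM or verapamil 8 μM. IC50 from % reduction versus infected controls.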

In data set [4] the test system is Trypanosoma cruzi. Briefly: Antitrypanosomal activity against Trypanosoma cruzi strain Y bloodstream trypomastigotes infected in Swiss Webster mouse assessed as reduction in parasitemia at 0.25 to 2.5 mg/kg, po bid for 5 days treatment started at 6 days post-infection by light microscopic analysis. The data set is classed as functional. The conditions noted are these: dose 0.25-2.5 mg/kg, time 5 day. In short, it runs like this:
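Male Swiss Webster mice, 18–20 g, six per group; only mice with detectable parasitemia treated. Oral gavage for 5 consecutive days (6–10 dpi); test compound given b.i.d. in 10% Tween 80, benznidazole once daily, formulations freshly prepared. Parasitemia counted by light microscopy in 5 μL blood; mortality checked daily to 34 dpi.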

Data set [5] is described as follows: Selectivity index, ratio of LC50 for cytotoxicity against Swiss Webster mouse 2D cardiomyocytes to IC50 for antitrypanosomal activity against intracellular amastigote form of Trypanosoma cruzi Y infected in Swiss Webster mouse cardiomyocytes. The data set is classed as toxicity, cell-based. The settings on record: read-out: Ratio LC50/IC50. In short, it runs like this:
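Ratio of cardiac-cell CC₅₀ to Y-strain amastigote IC₅₀. Cardiac cultures were infected after 24 h plating for 24 h with bloodstream trypomastigotes (10:1 parasite/host). After washing, cells were treated 48 h at 37 °C with a serial dilution. Cells were then Giemsa-stained, with infection and parasites per cell scored in 200 cells. Two independent experiments were run in duplicate.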

In data set [6] the test system is UGT. Briefly: Metabolic stability of the compound in mouse liver microsomes S9 fraction assessed as UGT-mediated metabolism by measuring parent compound remaining at 5 uM measured after 60 mins in presence of UDPGA by UPLC-MS analysis. The data set is classed as ADME, subcellular. The settings on record: read-out: Stabilty. In short, it runs like this:
as §1

The nature of data set [7]: Cytotoxicity against human MRC-5 SV2 cells assessed as reduction in cell growth measured after 3 days by resazurin dye based fluorometric analysis. The settings on record: time 3 day.
A short description of data set [8]: Cytotoxicity against Swiss mouse peritoneal macrophages assessed as cell detachment, lysis and granulation measured after 5 days by microscopic analysis. The conditions noted are these: time 5 day. The data set is classed as cell-based, Peritoneal macrophage. In a few lines: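 Scored within the Leishmania macrophage assay over 5 days: detachment, lysis and granulation judged semi-quantitatively by microscopy across at least 500 cells. CC50 derived from % reduction in normal cells versus untreated wells.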

Data set [9] has as its target CYP450 (Homo sapiens, UniProt P04798+P05177+P05181+P08684+P10632+P10635+P11509+P11712+P13584+P20813+P20815+P20853+P24462+P24903+P33260+P33261+P51589+P78329+P98187+Q02928+Q08477+Q16678+Q16696+Q5TCH4+Q6VVX0+Q7Z449+Q8TAV3+Q96SQ9+Q9HB55). Briefly: Metabolic stability of the compound in human liver microsomes S9 fraction assessed as CYP450-mediated metabolism by measuring parent compound remaining at 5 uM measured after 30 mins in presence of NADPH by UPLC-MS analysis. Type of data set: ADME, subcellular. The settings on record: read-out: Stabilty. In a few lines: (§2)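 Compound at 5 μM with 0.5 mg/mL male mouse or pooled human liver microsomes in potassium phosphate buffer; reaction started with 1 mM NADPH. Samples taken at 0, 15, 30 and 60 min and quenched in cold acetonitrile with internal standard. Parent remaining quantified by UPLC-MS/MS in MRM mode and given as % of the 0 min value.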

The subject of data set [10] is UGT. Briefly: Metabolic stability of the compound in mouse liver microsomes S9 fraction assessed as UGT-mediated metabolism by measuring parent compound remaining at 5 uM measured after 15 mins in presence of UDPGA by UPLC-MS analysis. The conditions noted are these: read-out: Stabilty. The data set is classed as ADME, subcellular. In a few lines: as §1
Data set [11] relates to CYP450. As to the kind of experiment: Metabolic stability of the compound in mouse liver microsomes S9 fraction assessed as CYP450-mediated metabolism by measuring parent compound remaining at 5 uM measured after 60 mins in presence of NADPH by UPLC-MS analysis. Type of data set: ADME, subcellular. The conditions noted are these: read-out: Stabilty. In short, it runs like this: as §2

Data set [12] is described as follows: Toxicity in Swiss webster mouse infected with Trypanosoma cruzi Y trypomastigotes assessed as animal survival at 0.25 mg/kg, po bid for 5 days treatment started at 6 days post-infection and measured at 34 days post-infection. The conditions noted are these: in vivo, 696 h, time 29 day. Type of data set: organism-based. In short, it runs like this:
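Male Swiss Webster mice (18−20 g, 4−5 weeks) were infected i.p. with 10⁴ Y-strain bloodstream trypomastigotes from a donor mouse. Only mice with detectable parasitemia were treated, in groups of six. Oral gavage was given on days 6–10 post-infection, b.i.d. or q.d. as listed, in 10% Tween 80 vehicle, freshly prepared. Infected vehicle controls were included. Mortality was checked daily to 34 dpi as cumulative percentage.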

Data set [13] deals with CYP450. Briefly: Metabolic stability of the compound in mouse liver microsomes S9 fraction assessed as CYP450-mediated metabolism by measuring parent compound remaining at 5 uM measured after 15 mins in presence of NADPH by UPLC-MS analysis. Type of data set: ADME, subcellular. The settings on record: read-out: Stabilty. In short, it runs like this:
as §2

Data set [14] relates to Trypanosoma cruzi. As to the kind of experiment: Antitrypanosomal activity against Trypanosoma cruzi Y bloodstream trypomastigotes assessed as inhibition of parasite growth incubated for 24 hrs by light microscopy. The data set is classed as functional, organism-based.

Structures are written as SMILES.

These results are taken from ChEMBL document CHEMBL4811241, “Revisiting Pyrazolo[3,4-d]pyrimidine Nucleosides as Anti-Trypanosoma cruzi and Antileishmanial Agents” (J Med Chem, 2021).

What is called IC50 is the concentration that gives 50% inhibition. One may read the CC50 as the concentration that lowers cell viability or growth by half.

Turning to `Nc1ncnc2c1c(-c1ccc(Cl)cc1)nn2[C@@H]1O[C@H](CO)[C@@H](O)[C@H]1O`, the remaining at 0.25 h, 5 µM at UGT [1] amounted to 100%; with UGT [10], 103%; in the data set on CYP450 [13], 103%. In addition, the remaining at 0.5 h, 5 µM at UGT [2] was determined as 106%; on CYP450 [9], 101%. Besides, the IC50 in the data set on Trypanosoma cruzi [3] is > 64 µM; in the data set with Trypanosoma cruzi [14] it was > 81 µM. Moreover, the “inhibition (INH)” value with Trypanosoma cruzi [4] came out at 43%. For the same compound, the selectivity ratio in [5] is > 1900. The remaining at 1 h, 5 µM in the data set with UGT [6] was 115%; with CYP450 [11], 108%. The cytotoxic concentration (CC50) at 72 h in [7] was > 64 µM. The CC50 at 120 h in [8] is > 64 µM. In data set [12], the Activity entry is given as “Toxic”.
